Assay results from ChEMBL document CHEMBL3994580, “A novel class of α-glucosidase and HMG-CoA reductase inhibitors from Ganoderma leucocontextum and the anti-diabetic properties of ganomycin I in KK-Ay mice” (Eur J Med Chem, 2017).
Calls of active or inactive are those of the source.

Assays:
[1] = Inhibition of baker's yeast alpha-glucosidase using p-nitrophenyl alpha-D-glucopyranoside as substrate preincubated for 10 mins followed by substrate addition measured for 15 mins; parameters: species or system Saccharomyces cerevisiae
In short: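 Baker's yeast α-glucosidase with pNPG, read at 405 nm. Control contained phosphate buffer in place of compound, and blank contained buffer in place of enzyme.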

[2] = Inhibition of maltase in rat small intestinal mucosa assessed as reduction in glucose production using maltose as substrate measured after 40 mins by glucose oxidase assay
In short: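 Rat small intestinal mucosa enzyme. Compound in DMSO mixed with substrate (maltose, sucrose or pNPG) and enzyme in 0.1 M phosphate buffer pH 6.9, incubated 40 min. Glucose released measured by glucose oxidase kit at 550 nm. Blank lacked enzyme, control lacked compound. Percent inhibition calculated from blank-corrected OD.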

[3] = molecular target: T1, 3-hydroxy-3-methylglutaryl-coenzyme A reductase (Sus scrofa) (UniProt Q1W675); assay: Non-competitive inhibition of HMG-CoA reductase in pig liver microsomes using varying levels of HMG-CoA as substrate preincubated for 5 mins followed by NADPH addition measured after 15 mins by Lineweaver-Burk plot analysis
T1 sequence (whole entry): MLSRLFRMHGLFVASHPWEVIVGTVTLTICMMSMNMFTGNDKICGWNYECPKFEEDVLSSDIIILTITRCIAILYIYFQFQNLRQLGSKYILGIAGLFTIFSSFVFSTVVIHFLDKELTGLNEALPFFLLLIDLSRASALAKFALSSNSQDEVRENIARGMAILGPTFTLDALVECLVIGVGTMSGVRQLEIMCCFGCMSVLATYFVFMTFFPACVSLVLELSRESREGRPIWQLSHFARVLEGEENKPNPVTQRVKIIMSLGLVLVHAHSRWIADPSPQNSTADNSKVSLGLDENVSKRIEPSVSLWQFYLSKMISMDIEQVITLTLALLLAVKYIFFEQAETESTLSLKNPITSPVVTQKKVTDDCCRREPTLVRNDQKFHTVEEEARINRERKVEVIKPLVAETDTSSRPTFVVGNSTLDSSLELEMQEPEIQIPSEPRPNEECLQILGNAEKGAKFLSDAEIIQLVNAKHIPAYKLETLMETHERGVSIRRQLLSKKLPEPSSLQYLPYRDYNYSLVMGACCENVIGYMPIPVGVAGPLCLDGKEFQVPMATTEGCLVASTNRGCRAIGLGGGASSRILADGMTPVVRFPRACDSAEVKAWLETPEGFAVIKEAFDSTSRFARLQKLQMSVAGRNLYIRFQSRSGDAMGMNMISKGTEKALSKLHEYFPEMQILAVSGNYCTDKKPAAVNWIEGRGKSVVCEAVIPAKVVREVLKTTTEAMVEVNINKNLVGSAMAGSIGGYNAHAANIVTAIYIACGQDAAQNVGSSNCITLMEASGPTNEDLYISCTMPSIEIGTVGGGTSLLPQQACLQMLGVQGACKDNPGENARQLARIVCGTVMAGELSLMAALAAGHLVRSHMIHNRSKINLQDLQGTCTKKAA
In short: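 HMG-CoA reductase kinetics: inhibitor at 5 to 20 μM, HMG-CoA at 2, 4, 6 and 8 μM. Initial velocities with and without inhibitor analysed by Lineweaver-Burk double-reciprocal plots.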

Mus musculus [4] = assay: Acute toxicity in mouse assessed as convulsion up to […], po up to 14 days; format: organism-based; conditions: in vivo, 336 h
Mus musculus [5] = assay: Antidiabetic activity in KK-Ay diabetic mouse model assessed as reduction in free diet blood glucose level at 1 to 5 mg/kg/day administered via oral gavage once daily measured on day 3 post dose; format: functional, organism-based
In short: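 Non-fasted (free diet) blood glucose was tracked serially in high-fat-fed KK-Ay mice given daily gavage doses (1 or 5 mg/kg; rosiglitazone 10 mg/kg). Mean ± SEM, n = 8.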

Mus musculus [6] = assay: Antidiabetic activity in KK-Ay diabetic mouse model assessed as reduction in HbA1C level at 1 to 5 mg/kg/day administered via oral gavage once daily for 21 days; format: functional, organism-based
Mus musculus [7] = assay: Toxicity in KK-Ay diabetic mouse model assessed as changes in body weight at 1 to 5 mg/kg/day administered via oral gavage once daily measured every 3 days during first two weeks of compound dosing; format: organism-based; conditions: in vivo, 72 h
In short: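 In high-fat-fed KK-Ay mice gavaged once daily for 21 days, individual body weight and cage food consumption were recorded every 3 days. Mean ± SEM, n = 8.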

Mus musculus [8] = assay: Antidiabetic activity in KK-Ay diabetic mouse model assessed as reduction in blood glucose level at 1 to 5 mg/kg/day administered via oral gavage once daily for 21 days by oral sucrose tolerance test; format: functional, organism-based
In short: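 Oral sucrose tolerance test on day 20 of once-daily gavage treatment in high-fat-fed KK-Ay mice. Blood glucose followed over time, and the AUC was calculated. Mean ± SEM, n = 8.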

Mus musculus [9] = assay: Antidiabetic activity in KK-Ay diabetic mouse model assessed as reduction in serum insulin level at 1 to 5 mg/kg/day administered via oral gavage once daily for 21 days; format: functional, organism-based
In short: (§1)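 Male KK-Ay mice (8 weeks old) on high-fat diet with water ad libitum, dosed by gavage once daily for 21 days (1 or 5 mg/kg test; rosiglitazone 10 mg/kg); female C57BL/6J mice as normal controls. Blood collected at study end. Serum lipids, insulin and glucose measured per cited method. ISI calculated from fasting blood glucose and fasting insulin. Mean ± SEM, n = 7-8.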

Mus musculus [10] = assay: Antidiabetic activity in KK-Ay diabetic mouse model assessed as increase in insulin sensitivity index at 1 to 5 mg/kg/day administered via oral gavage once daily for 21 days; format: functional, organism-based; in short: as §1
Mus musculus [11] = assay: Antidiabetic activity in KK-Ay diabetic mouse model assessed as reduction in blood glucose level at 5 mg/kg/day administered via oral gavage once daily for 21 days measured at 30 to 60 mins post glucose challenge by oral glucose tolerance test; format: functional, organism-based
In short: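 OGTT on day 21 of daily gavage dosing in KK-Ay mice. Blood glucose read at time points including 30 and 60 min, and the AUC was calculated. Mean ± SEM, n = 8.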

Mus musculus [12] = assay: Antidiabetic activity in KK-Ay diabetic mouse model assessed as reduction in blood glucose level at 5 mg/kg/day administered via oral gavage once daily measured on day 19 at 30 to 60 mins post insulin challenge by insulin tolerance test; format: functional, organism-based
In short: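 ITT on day 19 of treatment: after 4 h fasting, insulin 0.6 U·kg-1 given intraperitoneally. Glycaemia was sampled from the tail tip before and at set times after injection, and the AUC was computed. Mean ± SEM, n = 8.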

Mus musculus [13] = assay: Hypolipidemic activity in KK-Ay diabetic mouse model assessed as reduction in serum total cholesterol level at 1 to 5 mg/kg/day administered via oral gavage once daily for 21 days; format: functional, organism-based; in short: as §1
Mus musculus [14] = assay: Hypolipidemic activity in KK-Ay diabetic mouse model assessed as reduction in serum LDL-C level at 1 to 5 mg/kg/day administered via oral gavage once daily for 21 days; format: functional, organism-based; in short: as §1
Mus musculus [15] = assay: Decrease in lipid droplet accumulation in liver in KK-Ay diabetic mouse model at 5 mg/kg/day administered via oral gavage once daily for 21 days by haematoxylin and eosin staining based microscopic or morphometric method; format: functional, organism-based
In short: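 At study end, liver and abdominal white adipose tissue were fixed in 10% formaldehyde PBS (pH 7.4), paraffin-embedded, sectioned and stained with haematoxylin/eosin. Sections were assessed by microscopy or morphometry at 20×.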

Mus musculus [16] = assay: Acute toxicity in mouse assessed as coma up to 3 g/kg, po up to 14 days; conditions: in vivo, 336 h

CC(C)=CCC/C(C)=C/CCC1=C[C@H](c2cc(O)ccc2O)OC1=O
active: inhibition [3] | Activity (Mus musculus [5]) | Activity (Mus musculus [6]) | Activity (Mus musculus [8]) | Activity (Mus musculus [9]) | Activity (Mus musculus [10]) | Activity (Mus musculus [11]) | Activity (Mus musculus [12]) | Activity (Mus musculus [13]) | Activity (Mus musculus [14]) | Activity (Mus musculus [15])
3600 nM: IC50 [2]
300 nM: IC50 [1]
Non-Toxic: Activity (Mus musculus [4]) | Activity (Mus musculus [7]) | Activity (Mus musculus [16])
